Results published in ChEMBL document CHEMBL1152812, “Novel trans-2-aryl-cyclopropylamine analogues as potent and selective dipeptidyl peptidase IV inhibitors” (Bioorg Med Chem, 2009).
The source made the active and inactive calls. The rule behind the calls is not given here.

Legend:
Dipeptidyl peptidase 2 = Dipeptidyl peptidase 2 (Homo sapiens, UniProt Q9UHL4); assay: Inhibition of human DPP2
Prolyl endopeptidase FAP = target: T1, Prolyl endopeptidase FAP (Homo sapiens, UniProt Q12884); assay: Inhibition of human FAP
T1 sequence (Q12884 whole entry): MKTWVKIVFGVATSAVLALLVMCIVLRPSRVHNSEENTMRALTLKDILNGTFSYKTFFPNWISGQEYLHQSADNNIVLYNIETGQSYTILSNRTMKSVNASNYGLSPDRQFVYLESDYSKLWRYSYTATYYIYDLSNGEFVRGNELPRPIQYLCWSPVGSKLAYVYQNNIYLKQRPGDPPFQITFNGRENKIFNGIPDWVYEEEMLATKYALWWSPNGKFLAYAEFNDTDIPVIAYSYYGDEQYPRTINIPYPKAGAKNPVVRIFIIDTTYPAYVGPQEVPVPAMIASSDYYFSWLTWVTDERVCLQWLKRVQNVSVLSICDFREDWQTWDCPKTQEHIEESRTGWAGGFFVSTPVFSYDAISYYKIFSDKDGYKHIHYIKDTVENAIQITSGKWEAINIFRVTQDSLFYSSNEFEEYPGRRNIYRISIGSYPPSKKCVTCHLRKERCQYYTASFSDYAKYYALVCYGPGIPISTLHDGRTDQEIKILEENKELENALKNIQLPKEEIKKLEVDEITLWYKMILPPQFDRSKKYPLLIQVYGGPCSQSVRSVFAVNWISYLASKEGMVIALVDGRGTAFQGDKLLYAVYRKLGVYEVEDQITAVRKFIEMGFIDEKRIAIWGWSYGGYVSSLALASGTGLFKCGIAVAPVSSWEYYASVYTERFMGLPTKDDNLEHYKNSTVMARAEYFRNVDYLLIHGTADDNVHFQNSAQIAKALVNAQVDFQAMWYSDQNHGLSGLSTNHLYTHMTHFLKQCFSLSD

Homo sapiens [1] = species: Homo sapiens; assay: Selectivity for ratio of IC50 for human DPP4 to IC50 for human DPP8
Homo sapiens [2] = species: Homo sapiens; assay: Selectivity for ratio of IC50 for human DPP4 to IC50 for human DPP2
Homo sapiens [3] = species: Homo sapiens; assay: Selectivity for ratio of IC50 for human DPP4 to IC50 for human FAP
[4] = Plasma clearance in rat at 5 mg/kg, iv or 10 mg/kg, po; type: ADME, organism-based
Procedure, shortened: (§1)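 Rat pharmacokinetics after dosing at 5 mg/kg iv and 10 mg/kg po. Parameters derived: plasma clearance, oral Cmax, oral half-life, dose-normalised oral AUC and oral bioavailability (F).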

[5] = Cmax in rat at 10 mg/kg, po; type: ADME, organism-based; design: dose 10 mg/kg, route oral; details: in vivo; procedure, shortened: as §1
[6] = Half life in rat at 10 mg/kg, po; type: ADME, organism-based; design: dose 10 mg/kg, route oral; details: in vivo; procedure, shortened: as §1
[7] = Oral bioavailability in rat at 10 mg/kg, po; type: ADME, organism-based; details: in vivo; procedure, shortened: as §1
hERG (KCNH2) = hERG (KCNH2) (Homo sapiens, UniProt Q12809); assay: Inhibition of human ERG at 10 uM
hERG (KCNH2), sequence (Q12809 whole entry): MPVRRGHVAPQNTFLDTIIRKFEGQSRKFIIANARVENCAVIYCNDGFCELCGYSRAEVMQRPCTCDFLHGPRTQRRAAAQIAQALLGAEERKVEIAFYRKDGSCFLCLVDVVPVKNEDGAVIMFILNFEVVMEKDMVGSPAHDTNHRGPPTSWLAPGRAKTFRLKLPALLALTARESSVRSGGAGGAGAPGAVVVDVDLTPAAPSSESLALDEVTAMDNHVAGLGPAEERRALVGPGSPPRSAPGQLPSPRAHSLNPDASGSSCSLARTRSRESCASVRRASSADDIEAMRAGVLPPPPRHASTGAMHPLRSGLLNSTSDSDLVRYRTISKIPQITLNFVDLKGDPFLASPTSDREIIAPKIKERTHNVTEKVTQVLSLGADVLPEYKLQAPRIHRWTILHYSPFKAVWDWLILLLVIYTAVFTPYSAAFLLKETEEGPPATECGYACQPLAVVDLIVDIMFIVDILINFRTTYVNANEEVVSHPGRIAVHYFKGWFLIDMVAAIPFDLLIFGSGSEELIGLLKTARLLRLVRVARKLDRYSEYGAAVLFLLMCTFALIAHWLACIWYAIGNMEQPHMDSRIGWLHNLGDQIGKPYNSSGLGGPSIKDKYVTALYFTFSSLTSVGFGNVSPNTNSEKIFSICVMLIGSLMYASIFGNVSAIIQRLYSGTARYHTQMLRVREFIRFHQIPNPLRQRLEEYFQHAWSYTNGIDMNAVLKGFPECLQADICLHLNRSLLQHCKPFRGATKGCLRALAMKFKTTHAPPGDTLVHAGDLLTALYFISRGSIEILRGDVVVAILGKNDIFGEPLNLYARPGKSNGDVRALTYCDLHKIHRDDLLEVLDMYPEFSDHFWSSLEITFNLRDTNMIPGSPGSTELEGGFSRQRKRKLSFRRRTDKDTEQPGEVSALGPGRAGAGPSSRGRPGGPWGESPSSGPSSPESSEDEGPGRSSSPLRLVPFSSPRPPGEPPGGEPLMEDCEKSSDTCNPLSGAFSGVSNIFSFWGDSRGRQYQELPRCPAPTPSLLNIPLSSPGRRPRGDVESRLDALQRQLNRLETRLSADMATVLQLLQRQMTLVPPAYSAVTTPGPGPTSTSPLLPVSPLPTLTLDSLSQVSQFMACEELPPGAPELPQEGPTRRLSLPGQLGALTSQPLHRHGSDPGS
Procedure, shortened: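 hERG binding; percent inhibition at a test concentration of 10 µM.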

Rattus norvegicus [8] = assay: Inhibition of DPP4 in Wistar rat plasma at 10 mg/kg, po within 30 mins; type: functional; details: 0.5 h
Procedure, shortened: (§2)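 Adult male Wistar rats (n = 4–6/group) given a single oral gavage of 10 mg/kg in 0.5% methyl cellulose. Tail-vein blood (25–50 µl) taken at timed points and plasma kept frozen. Plasma (10 µl) mixed with 150 µM Gly-Pro-AMC in 25 mM Tris-HCl pH 7.4, 140 mM NaCl, 10 mM KCl, 0.1% BSA. Fluorescence read at ex 390/em 460 nm. Activity in U/mL; mean ± SEM.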

Rattus norvegicus [9] = assay: Inhibition of DPP4 in Wistar rat plasma at 10 mg/kg, po after 24 hrs; type: functional, organism-based; design: dose 10 mg/kg; procedure, shortened: as §2
Mus musculus [10] = assay: Reduction in glucose excursion in C57BL/6J lean mouse at 1 mg/kg, po pretreated 30 mins before glucose challenge measured after 120 mins by oral glucose tolerance test relative to control; type: functional; design: scale not given: the % may be the effect or the level left
Procedure, shortened: (§3)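 Fasted overnight: adult male C57BL/6 mice (20–25 g, 6–8 weeks old, n = 6/group), grouped by tail-vein glucometer reading. Oral gavage of test agent in distilled water at −30 min (1, 3 or 10 mg/kg), then 3 g/kg oral glucose (400 mg/mL) at 0 min.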

Mus musculus [11] = assay: Reduction in glucose excursion in C57BL/6J lean mouse at 10 mg/kg, po pretreated 30 mins before glucose challenge measured after 120 mins by oral glucose tolerance test relative to control; type: functional; design: scale not given: the % may be the effect or the level left; procedure, shortened: as §3
Mus musculus [12] = assay: Reduction in glucose excursion in po dosed C57BL/6J lean mouse pretreated for 30 mins before glucose challenge measured after 120 mins by oral glucose tolerance test; type: functional, organism-based; procedure, shortened: as §3
Mus musculus [13] = assay: Reduction in glucose AUC in C57BL/6J diet-induced obese mouse at 1 mg/kg, po pretreated 30 mins before glucose challenge measured after 120 mins by oral glucose tolerance test relative to control; type: functional; design: scale not given: the % may be the effect or the level left
Procedure, shortened: (§4)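 Male C57BL/6j DIO mice (40–50 g, 27 weeks old, n = 6/group) fasted overnight and grouped by tail-vein glucometer reading. Test agent given by oral gavage in distilled water, then 3 g/kg glucose orally (400 mg/mL in water) 30 min later.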

Mus musculus [14] = assay: Reduction in glucose AUC in C57BL/6J diet-induced obese mouse at 3 mg/kg, po pretreated 30 mins before glucose challenge measured after 120 mins by oral glucose tolerance test relative to control; type: functional; design: scale not given: the % may be the effect or the level left; procedure, shortened: as §4
Mus musculus [15] = assay: Reduction in glucose AUC in C57BL/6J diet-induced obese mouse at 10 mg/kg, po pretreated 30 mins before glucose challenge measured after 120 mins by oral glucose tolerance test relative to control; type: functional; design: scale not given: the % may be the effect or the level left; procedure, shortened: as §4
[16] = target: T2, Endothelin-converting enzyme 1 (Homo sapiens) (UniProt P42892); assay: Inhibition of ECE-1 at 10 uM
T2 sequence (whole entry): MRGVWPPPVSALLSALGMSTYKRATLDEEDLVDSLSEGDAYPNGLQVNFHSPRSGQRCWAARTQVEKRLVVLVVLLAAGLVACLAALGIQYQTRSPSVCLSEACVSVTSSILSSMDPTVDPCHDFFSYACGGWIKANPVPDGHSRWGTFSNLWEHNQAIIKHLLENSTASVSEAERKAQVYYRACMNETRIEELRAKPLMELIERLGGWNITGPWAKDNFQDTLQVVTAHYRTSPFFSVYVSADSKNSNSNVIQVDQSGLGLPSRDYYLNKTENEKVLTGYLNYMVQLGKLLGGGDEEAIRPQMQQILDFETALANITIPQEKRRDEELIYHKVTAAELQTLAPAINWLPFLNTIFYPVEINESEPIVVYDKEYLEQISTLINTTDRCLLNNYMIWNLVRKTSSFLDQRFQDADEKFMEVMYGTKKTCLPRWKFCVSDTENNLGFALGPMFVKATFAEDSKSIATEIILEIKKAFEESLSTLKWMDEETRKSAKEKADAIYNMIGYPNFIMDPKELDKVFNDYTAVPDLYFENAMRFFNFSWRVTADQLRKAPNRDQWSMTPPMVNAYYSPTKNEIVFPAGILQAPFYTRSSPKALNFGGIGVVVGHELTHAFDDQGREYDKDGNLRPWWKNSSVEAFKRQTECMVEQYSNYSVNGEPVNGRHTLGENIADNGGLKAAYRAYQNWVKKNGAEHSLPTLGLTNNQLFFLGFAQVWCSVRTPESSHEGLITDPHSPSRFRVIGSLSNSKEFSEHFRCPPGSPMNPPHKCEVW
Procedure, shortened: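 Part of a panel of 167 enzyme assays; percent inhibition at a test concentration of 10 µM.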

IC50 (Dipeptidyl peptidase 2): > 20 µM | IC50 (Prolyl endopeptidase FAP): > 20 µM | Activity (Homo sapiens [1]): > 1300 | Activity (Homo sapiens [2]): > 1300 | Activity (Homo sapiens [3]): > 1300 | clearance [4]: 22 mL/min/kg | Cmax [5]: 621 ng/mL | half-life [6]: 4.8 h | bioavailability [7]: 42% | inhibition [16]: 53%
SMILES: CC(C)(CC(=O)N[C@H]1C[C@@H]1c1cccc(Cl)c1)NCC(=O)N1C[C@@H](F)C[C@H]1C#N
inhibition at 10 µM (hERG (KCNH2)): 11% | inhibition in vivo at 10 mg/kg (Rattus norvegicus [8]): > 85% | Activity (Rattus norvegicus [9]): inactive | Activity (Mus musculus [10]): 50% | Activity (Mus musculus [11]): 73% | Activity (Mus musculus [12]): Dose-dependent effect | Activity (Mus musculus [13]): 72% | Activity (Mus musculus [14]): 98% | Activity (Mus musculus [15]): 83%
